According to ChEMBL document CHEMBL1138667, “Phenylguanidines as selective nonpeptide melanocortin-5 receptor antagonists” (J Med Chem, 2004):

Experiments:
[1] = target: T1, Melanocortin receptor 5 (Homo sapiens, UniProt P33032); experiment: Inhibition of [125I]NDP-MSH binding to human Melanocortin 5 receptor expressed in HEK293 cells; assay type: cell-based
Procedure, shortened: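 Competitive binding on membranes from HEK293 cells stably expressing human MC5 receptor, with [125I]NDP-MSH as the radioligand. Inhibition of radioligand binding was measured and Ki derived from more than 3 determinations.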

[2] = target: T2, Melanocyte-stimulating hormone receptor (Homo sapiens, UniProt Q01726); experiment: Percentage inhibition of human melanocortin 1 receptor at 10 uM
Target sequence in this assay (Q01726 whole entry, looked up): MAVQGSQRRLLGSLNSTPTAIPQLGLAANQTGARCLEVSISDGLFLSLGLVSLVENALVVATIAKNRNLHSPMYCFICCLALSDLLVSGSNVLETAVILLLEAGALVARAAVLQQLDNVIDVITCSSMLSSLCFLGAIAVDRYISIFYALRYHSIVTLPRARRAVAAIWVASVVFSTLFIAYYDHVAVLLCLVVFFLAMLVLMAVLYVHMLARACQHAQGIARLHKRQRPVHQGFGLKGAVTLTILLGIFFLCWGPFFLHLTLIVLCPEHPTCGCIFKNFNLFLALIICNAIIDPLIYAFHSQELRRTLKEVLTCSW

[3] = target: T3, Melanocortin receptor 4 (Homo sapiens, UniProt P32245); experiment: Intrinsic activity as percentage of maximal melanocortin receptor 4 related cAMP production relative to alpha-MSH; assay type: functional
T3 sequence (P32245 whole entry): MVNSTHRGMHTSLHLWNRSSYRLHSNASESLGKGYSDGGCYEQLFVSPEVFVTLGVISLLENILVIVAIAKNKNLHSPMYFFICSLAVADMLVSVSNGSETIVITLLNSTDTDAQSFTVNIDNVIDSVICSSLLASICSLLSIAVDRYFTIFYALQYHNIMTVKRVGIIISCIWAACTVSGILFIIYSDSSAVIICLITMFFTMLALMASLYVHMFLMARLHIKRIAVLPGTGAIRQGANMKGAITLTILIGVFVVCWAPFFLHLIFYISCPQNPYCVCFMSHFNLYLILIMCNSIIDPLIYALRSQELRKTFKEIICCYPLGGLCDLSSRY

[4] = target: Melanocortin receptor 3 (Homo sapiens, UniProt P41968); experiment: Binding affinity for human melanocortin 3 receptor
Sequence of Melanocortin receptor 3 (P41968 whole entry): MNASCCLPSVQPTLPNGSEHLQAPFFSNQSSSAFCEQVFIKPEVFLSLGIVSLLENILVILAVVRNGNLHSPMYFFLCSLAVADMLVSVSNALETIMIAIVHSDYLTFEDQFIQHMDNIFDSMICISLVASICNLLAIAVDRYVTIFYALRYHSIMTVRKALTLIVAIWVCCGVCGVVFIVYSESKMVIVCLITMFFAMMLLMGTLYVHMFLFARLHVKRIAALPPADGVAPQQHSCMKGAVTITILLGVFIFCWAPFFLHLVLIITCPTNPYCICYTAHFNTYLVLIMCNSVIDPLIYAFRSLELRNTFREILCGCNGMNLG
Procedure, shortened: (§1)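 Human MC1, MC3 or MC4 receptor expressed in HEK293 cells. Membranes bearing each receptor were used in a competitive binding assay measuring inhibition of [125I]NDP-MSH binding, with inhibition curves generated.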

[5] = target: T3, Melanocortin receptor 4; experiment: Binding affinity for human melanocortin 4 receptor; procedure, shortened: as §1
[6] = target: T1, Melanocortin receptor 5; experiment: Inhibition of human Melanocortin 5 receptor
[7] = target: T2, Melanocyte-stimulating hormone receptor; experiment: Binding affinity for human melanocortin 1 receptor; procedure, shortened: as §1
Target sequence in this assay (Q01726 whole entry): as the sequence (Q01726 whole entry, looked up) above

T1 sequence (P33032 whole entry): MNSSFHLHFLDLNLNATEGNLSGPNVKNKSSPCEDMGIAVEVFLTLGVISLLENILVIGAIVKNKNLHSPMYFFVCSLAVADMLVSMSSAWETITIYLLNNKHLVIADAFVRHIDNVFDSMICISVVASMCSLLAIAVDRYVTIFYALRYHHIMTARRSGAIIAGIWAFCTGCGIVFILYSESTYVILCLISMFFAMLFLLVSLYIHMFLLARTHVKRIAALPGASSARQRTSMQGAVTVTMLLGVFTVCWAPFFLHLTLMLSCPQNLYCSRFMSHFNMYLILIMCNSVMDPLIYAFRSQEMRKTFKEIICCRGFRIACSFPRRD

Row | SMILES | Ki [1] | Ki [4] | Ki [5] | IC50 [6] | further results
1 | C[C@@H]1CN(/C(=N/c2ccc(C(=O)NCCc3ccc(Cl)cc3Cl)cc2)NC2CCCCC2)CCN1 |  |  |  |  | inhibition [2]: 25%; IA [3]: 37%
2 | CNC1CCN(/C(=N/c2ccc(C(=O)NCCc3ccc(Cl)cc3Cl)cc2)NC2CCCCC2)C1 (stereo not given) | 36 nM | 2300 nM | 1400 nM | 630 nM | inhibition [2]: 27%; IA [3]: 36%
3 | CC1CN(/C(=N/c2ccc(C(=O)NCCc3ccc(Cl)cc3Cl)cc2)NC2CCCCC2)CC(C)N1 (stereo not given) |  |  |  |  | inhibition [2]: 23%; IA [3]: 76%
4 | O=C(NCCc1ccc(Cl)cc1Cl)c1ccc(NC(=NC2CCCCC2)N2CCN(c3ccccc3)CC2)cc1 | 290 nM |  |  |  | 
5 | O=C(NCCc1ccc(Cl)cc1Cl)c1ccc(NC(=NC2CCCCC2)N2CCN(c3ncccn3)CC2)cc1 | 305 nM |  |  |  | 
6 | CN1CCN(/C(=N/c2ccc(C(=O)NCCc3ccc(Cl)cc3Cl)cc2)NC2CCCCC2)CC1 | 50 nM |  |  |  | 
7 | O=C(NCCc1ccc(Cl)cc1Cl)c1ccc(N/C(=N/C2CCCCC2)N2CCNCC2)cc1 |  |  |  |  | IA [3]: 28%
8 | CC1CN(C(=NC2CCCCC2)Nc2ccc(C(=O)NCCc3ccc(Cl)cc3Cl)cc2)CC(C)O1 (stereo not given) | 350 nM |  |  |  | 
9 | CC(C)(N)C/N=C(\Nc1ccc(C(=O)NCCc2ccc(Cl)cc2Cl)cc1)NC1CCCCC1 | 5.3 nM | 2400 nM | 1300 nM | 530 nM | inhibition [2]: 27%; IA [3]: 45%
10 | CC1CN(C(=NC2CCCCC2)Nc2ccc(C(=O)NCCc3ccc(Cl)cc3Cl)cc2)CC(C)N1 (stereo not given) | 11 nM | 3900 nM | 590 nM | 89 nM | 
11 | O=C1CN(C(=NC2CCCCC2)Nc2ccc(C(=O)NCCc3ccc(Cl)cc3Cl)cc2)CCN1 | 560 nM |  |  |  | 

More lines, in order of falling Ki [1], values ahead:

Row | Ki [1] | Ki [4] | Ki [5] | IC50 [6] | SMILES | further results
12 | 1760 nM |  |  |  | Cc1ccc(C)c(N2CCN(C(=NC3CCCCC3)Nc3ccc(C(=O)NCCc4ccc(Cl)cc4Cl)cc3)CC2)c1 | 
13 | 1050 nM |  |  |  | CC1C(=O)NCCN1C(=NC1CCCCC1)Nc1ccc(C(=O)NCCc2ccc(Cl)cc2Cl)cc1 (stereo not given) | 
14 | 360 nM |  |  |  | CCCN(CCC)/C(=N/c1ccc(C(=O)NCCc2ccc(Cl)cc2Cl)cc1)NC1CCCCC1 | 
15 | 230 nM |  |  |  | NC1CCN(C(=NC2CCCCC2)Nc2ccc(C(=O)NCCc3ccc(Cl)cc3Cl)cc2)CC1 | 
16 | 144 nM |  |  |  | CC1CC(C)CN(C(=NC2CCCCC2)Nc2ccc(C(=O)NCCc3ccc(Cl)cc3Cl)cc2)C1 (stereo not given) | 
17 | 91 nM |  |  |  | CN(/C(=N/c1ccc(C(=O)NCCc2ccc(Cl)cc2Cl)cc1)NC1CCCCC1)C1CCCCC1 | 
18 | 77 nM |  |  |  | O=C(NCCc1ccc(Cl)cc1Cl)c1ccc(NC(=NC2CCCCC2)N2CCC(N3CCCC3)CC2)cc1 | 
19 | 70 nM |  |  |  | O=C(NCCc1ccc(Cl)cc1Cl)c1ccc(NC(=NC2CCCCC2)NCc2cc(F)cc(F)c2)cc1 | 
20 | 44 nM |  |  |  | O=C(NCCc1ccc(Cl)cc1Cl)c1ccc(NC(=NC2CCCCC2)N2CCN(Cc3ccccc3)CC2)cc1 | 
21 | 26 nM | 2500 nM | 1500 nM | 530 nM | O=C(NCCc1ccc(Cl)cc1Cl)c1ccc(N/C(=N\C2CCNC2)NC2CCCCC2)cc1 (stereo not given) | Ki [7]: 1900 nM
22 | 21 nM | 2800 nM | 580 nM | 380 nM | C[C@H]1CN(/C(=N/c2ccc(C(=O)NCCc3ccc(Cl)cc3Cl)cc2)NC2CCCCC2)CCN1 | inhibition [2]: 29%; IA [3]: 65%
23 | 18 nM | 2200 nM | 650 nM | 460 nM | O=C(NCCc1ccc(Cl)cc1Cl)c1ccc(NC(=NC2CCCCC2)N2CCNCC2)cc1 | Ki [7]: 400 nM
24 | 5.9 nM | 2800 nM | 840 nM | 380 nM | C[C@@H]1CN[C@@H](C)CN1/C(=N/c1ccc(C(=O)NCCc2ccc(Cl)cc2Cl)cc1)NC1CCCCC1 | Ki [7]: 360 nM
25 | 2.1 nM | 3500 nM | 840 nM | 70 nM | C[C@@H]1CN(C(=NC2CCCCC2)Nc2ccc(C(=O)NCCc3ccc(Cl)cc3Cl)cc2)CCN1 | 
